According to ChEMBL document CHEMBL1122233, “Antihypertensive 9-substituted 1-oxa-4,9-diazaspiro[5.5]undecan-3-ones” (J Med Chem, 1983):

Tests used:
Rattus norvegicus [1] = test: (§1) Percentage fall in systolic blood pressure after 2 hours at 50 mg/kg given perorally; assay type: functional, organism-based; parameters: dose 50 mg/kg; settings: Artery
In short: (§2)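 Male Okamoto-Aoki SHR, four per group, with a concurrent vehicle control group. Oral dosing in water (0.1 mL/10 g) on two consecutive mornings. After the day-2 dose, rats were restrained in a 30 °C chamber. Tail-cuff systolic pressure was taken at 1-4 h from four traces per rat. Result is % decrease versus control mean, by 1-tailed t test, p ≤ 0.05.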

Rattus norvegicus [2] = test: (§3) Percentage fall in systolic blood pressure after 3 hours at 50 mg/kg given perorally; assay type: functional, organism-based; parameters: dose 50 mg/kg; settings: Artery; in short: as §2
Rattus norvegicus [3] = test: (§4) Percentage fall in systolic blood pressure after 1 hr at 50 mg/kg given perorally; assay type: functional, organism-based; parameters: dose 50 mg/kg; settings: Artery
In short: (§5)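 Male Okamoto-Aoki spontaneously hypertensive rats, trained, in groups of four matched for mean systolic pressure; five treated groups and one vehicle control run concurrently. Oral dosing in water (solution or suspension, 0.1 mL/10 g) on two consecutive mornings. On day 2, rats were restrained at 30.0 ± 1.0 °C and tail-cuff systolic pressure recorded at 1–4 h; percent fall versus control, 1-tail t test, p ≤ 0.05.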

Rattus norvegicus [4] = test: (§6) Percentage fall in systolic blood pressure after 4 hours at 50 mg/kg given perorally; assay type: functional, organism-based; parameters: dose 50 mg/kg; settings: Artery; in short: as §2
Rattus norvegicus [5] = test: as §4; assay type: functional, Artery; settings: route oral; in short: as §2
Rattus norvegicus [6] = test: as §6; assay type: functional, Artery; settings: route oral; in short: as §2
Rattus norvegicus [7] = test: as §3; assay type: functional, Artery; settings: route oral; in short: as §2
Rattus norvegicus [8] = test: as §1; assay type: functional, Artery; settings: route oral; in short: as §2
Rattus norvegicus [9] = test: (§7) Percentage fall in systolic blood pressure after 4 hr at 12.5 mg/kg given perorally; assay type: functional, organism-based; parameters: dose 12.5 mg/kg; settings: Artery; in short: as §5
Rattus norvegicus [10] = test: (§8) Percentage fall in systolic blood pressure after 1 hr at 12.5 mg/kg given perorally; assay type: functional, organism-based; parameters: dose 12.5 mg/kg; settings: Artery; in short: as §5
Rattus norvegicus [11] = test: Percentage fall in systolic blood pressure after 3 hr at 12.5 mg/kg given perorally; assay type: functional, organism-based; parameters: dose 12.5 mg/kg; settings: Artery; in short: as §5
Rattus norvegicus [12] = test: Percentage fall in systolic blood pressure after 2 hr at 12.5 mg/kg given perorally; assay type: functional, organism-based; parameters: dose 12.5 mg/kg; settings: Artery; in short: as §5
Rattus norvegicus [13] = test: (§9) Percentage fall in systolic blood pressure after 4 hours at 12.5 mg/kg given perorally; assay type: functional, organism-based; parameters: dose 12.5 mg/kg; settings: Artery; in short: as §2
Rattus norvegicus [14] = test: (§10) Percentage fall in systolic blood pressure after 3 hours at 12.5 mg/kg given perorally; assay type: functional, Artery; settings: route oral; in short: as §2
Rattus norvegicus [15] = test: Percentage fall in systolic blood pressure after 2 hours at 12.5 mg/kg given perorally; assay type: functional, Artery; settings: route oral; in short: as §2
Rattus norvegicus [16] = test: as §8; assay type: functional, Artery; settings: route oral; in short: as §2
Rattus norvegicus [17] = test: Percentage fall in systolic blood pressure after 1 hr at 25 mg/kg given perorally; assay type: functional, Artery; settings: route oral; in short: as §5
Rattus norvegicus [18] = test: Percentage fall in systolic blood pressure after 3 hr at 25 mg/kg given perorally; assay type: functional, Artery; settings: route oral; in short: as §5
Rattus norvegicus [19] = test: Percentage fall in systolic blood pressure after 4 hr at 25 mg/kg given perorally; assay type: functional, Artery; settings: route oral; in short: as §5
Rattus norvegicus [20] = test: Percentage fall in systolic blood pressure after 2 hr at 25 mg/kg given perorally; assay type: functional, Artery; settings: route oral; in short: as §5
Rattus norvegicus [21] = test: as §7; assay type: functional, Artery; settings: route oral; in short: as §5
Rattus norvegicus [22] = test: as §6; assay type: functional, organism-based; parameters: dose 50 mg/kg; settings: Artery; in short: as §5; remark: listed apart in the source
Rattus norvegicus [23] = test: as §10; assay type: functional, organism-based; parameters: dose 12.5 mg/kg; settings: Artery; in short: as §2
Rattus norvegicus [24] = test: as §9; assay type: functional, Artery; settings: route oral; in short: as §2

| Compound | Decrease in SBP (Rattus norvegicus [2]) | Decrease in SBP (Rattus norvegicus [4]) | Decrease in SBP (Rattus norvegicus [5]) [%] | Decrease in SBP (Rattus norvegicus [6]) [%] | Decrease in SBP (Rattus norvegicus [7]) [%] | Decrease in SBP (Rattus norvegicus [8]) [%] | further results |
| --- | --- | --- | --- | --- | --- | --- | --- |
| COc1cc2c(cc1OC)[C@@H]1C[C@@]3(CCN1CC2)CN(C)C(=O)CO3 | Not significant | Not significant | – | – | – | – | Decrease in SBP (Rattus norvegicus [1]): Not significant; Decrease in SBP (Rattus norvegicus [3]): Not significant |
| CC1OC2(CCN(CCc3c[nH]c4ccccc34)CC2)CNC1=O (stereo not given) | – | – | 30 | 26 | 21 | 36 | – |
| O=C1COC2(CCN(CCc3ccc(Cl)cc3)CC2)CN1 | – | – | – | – | – | – | Decrease in SBP (Rattus norvegicus [9]): Not significant; Decrease in SBP (Rattus norvegicus [10]): Not significant; Decrease in SBP (Rattus norvegicus [11]): Not significant; Decrease in SBP (Rattus norvegicus [12]): Not significant |
| CC1NC(=O)COC12CCN(CCc1c[nH]c3ccccc13)CC2 (stereo not given) | – | – | 56 | 50 | 41 | 48 | Decrease in SBP (Rattus norvegicus [13]): Not significant; Decrease in SBP (Rattus norvegicus [14]): 24%; Decrease in SBP (Rattus norvegicus [15]): 36%; Decrease in SBP (Rattus norvegicus [16]): 24% |
| O=C1COC2(CCN(CCCC(=O)c3ccc(F)cc3)CC2)CN1 | – | – | – | – | – | – | Decrease in SBP (Rattus norvegicus [10]): Not significant; Decrease in SBP (Rattus norvegicus [17]): 50%; Decrease in SBP (Rattus norvegicus [18]): 29%; Decrease in SBP (Rattus norvegicus [11]): Not significant; Decrease in SBP (Rattus norvegicus [19]): 30%; Decrease in SBP (Rattus norvegicus [12]): Not significant; Decrease in SBP (Rattus norvegicus [20]): 33%; Decrease in SBP (Rattus norvegicus [21]): 18% |
| CC1OC2(CCN(CCc3c[nH]c4ccccc34)CC2)CN(C)C1=O (stereo not given) | Not significant | Not significant | 32 | – | – | – | Decrease in SBP (Rattus norvegicus [1]): Not significant |
| O=C1COC2(CCN(CCc3c[nH]c4ccccc34)CC2)C(c2ccccc2)N1 (stereo not given) | Not significant | Not significant | 21 | – | – | 19 | – |
| CN1CC2(CCN(CC(O)C3COc4ccccc4O3)CC2)OCC1=O (stereo in doubt; 61) | – | – | – | – | – | – | Decrease in SBP (Rattus norvegicus [11]): Not significant |
| O=C(NCC1CCN(CCc2c[nH]c3ccccc23)CC1)c1ccccc1 | – | – | – | 32 | 30 | 27 | Decrease in SBP (Rattus norvegicus [3]): Not significant |
| O=C1COC2(CCN(CC(O)c3ccccc3)CC2)CN1 (stereo not given) | Not significant | – | – | – | – | – | Decrease in SBP (Rattus norvegicus [1]): Not significant; Decrease in SBP (Rattus norvegicus [3]): Not significant; Decrease in SBP (Rattus norvegicus [22]): Not significant |
| CCC1OC2(CCN(CCc3c[nH]c4ccccc34)CC2)CN(C)C1=O (stereo not given) | Not significant | Not significant | 16 | – | – | – | Decrease in SBP (Rattus norvegicus [1]): Not significant |
| CCC1NC(=O)COC12CCN(CCc1c[nH]c3ccccc13)CC2 (stereo not given) | – | – | 40 | 43 | 41 | 54 | Decrease in SBP (Rattus norvegicus [13]): Not significant; Decrease in SBP (Rattus norvegicus [15]): 25%; Decrease in SBP (Rattus norvegicus [16]): 21%; Decrease in SBP (Rattus norvegicus [23]): Not significant |
| CN1CC2(CCN(CCc3c[nH]c4ccccc34)CC2)OCC1=O | – | – | 50 | 26 | 34 | 44 | Decrease in SBP (Rattus norvegicus [14]): 20%; Decrease in SBP (Rattus norvegicus [15]): 19%; Decrease in SBP (Rattus norvegicus [24]): 17%; Decrease in SBP (Rattus norvegicus [16]): 25% |
| NCC1CCN(CCc2c[nH]c3ccccc23)CC1 | Not significant | – | 20 | 20 | – | 24 | – |
| CCN1C(=O)COC2(CCN(CCc3c[nH]c4ccccc34)CC2)C1C (stereo not given) | Not significant | Not significant | 20 | – | – | – | Decrease in SBP (Rattus norvegicus [1]): Not significant |
| CC1N(C)C(=O)COC12CCN(CCc1c[nH]c3ccccc13)CC2 (stereo not given) | Not significant | Not significant | 29 | – | – | 22 | – |
| O=C1COC2(CCN(CCCOc3ccccc3)CC2)CN1 | – | – | – | – | – | – | Decrease in SBP (Rattus norvegicus [9]): Not significant; Decrease in SBP (Rattus norvegicus [10]): Not significant; Decrease in SBP (Rattus norvegicus [11]): Not significant; Decrease in SBP (Rattus norvegicus [12]): Not significant |
| CCC1NC(=O)COC12CCN(CC(O)C1COc3ccccc3O1)CC2 (stereo not given) | – | – | 40 | 26 | 36 | 44 | – |
